Data: ChEMBL document CHEMBL4002610, “Design, synthesis and biological activity evaluation of novel 2,6-difluorobenzamide derivatives through FtsZ inhibition” (2017)
Converted amounts (≈) assume the structure as drawn. The source made the active and inactive calls. The calls are words filed in the database; no cut-off is given here.

Assays:
[1] = test system: Staphylococcus aureus; assay: Antibacterial activity against Staphylococcus aureus ATCC 25923 after 24 hrs by broth microdilution method; assay type: functional; conditions: ATCC 25923, 24 h
In short: (§1)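 MIC by standard broth microdilution per NCCLS guidance. Strain panel: B. subtilis ATCC9372 and S. aureus ATCC25923 as standard susceptible strains, S. aureus ATCC29213 as […], S. pyogenes PS as penicillin-susceptible, S. pneumoniae ATCC49619 as standard susceptible, alongside Gram-negative strains.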

[2] = test system: Bacillus subtilis; assay: Inhibition of FtsZ in Bacillus subtilis ATCC 9372 assessed as decrease in cell division by measuring cell morphology at 2048 to 4096 ug/ml after 5 hrs by phase-contrast light microscopy
[3] = test system: Staphylococcus aureus; assay: Antibacterial activity against Staphylococcus aureus ATCC 29213 after 24 hrs by broth microdilution method; assay type: functional; conditions: ATCC 29213, 24 h; in short: as §1
[4] = biological target: T1, Cell division protein FtsZ (Staphylococcus aureus) (UniProt P0A031); assay: Inhibition of FtsZ in Staphylococcus aureus ATCC 25923 assessed as decrease in cell division by measuring cell morphology at 2048 to 4096 ug/ml after 5 hrs by phase-contrast light microscopy
T1 sequence (whole entry): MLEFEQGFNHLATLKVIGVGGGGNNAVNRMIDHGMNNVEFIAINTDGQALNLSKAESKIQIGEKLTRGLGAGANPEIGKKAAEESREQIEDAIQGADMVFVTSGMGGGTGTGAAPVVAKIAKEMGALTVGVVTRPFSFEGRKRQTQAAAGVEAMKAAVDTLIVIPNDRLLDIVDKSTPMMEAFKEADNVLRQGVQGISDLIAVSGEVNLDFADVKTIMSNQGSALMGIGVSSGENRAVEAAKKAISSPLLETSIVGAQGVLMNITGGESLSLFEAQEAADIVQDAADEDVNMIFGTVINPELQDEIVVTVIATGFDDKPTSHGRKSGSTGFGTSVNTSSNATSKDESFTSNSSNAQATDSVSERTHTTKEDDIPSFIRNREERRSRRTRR

[5] = test system: Pseudomonas aeruginosa; assay: Antibacterial activity against Pseudomonas aeruginosa ATCC 27853 after 24 hrs by broth microdilution method; assay type: functional; conditions: ATCC 27853, 24 h; in short: as §1
[6] = test system: Streptococcus pyogenes; assay: Antibacterial activity against penicillin-susceptible Streptococcus pyogenes after 24 hrs by broth microdilution method; assay type: functional; in short: as §1
[7] = test system: Streptococcus pneumoniae; assay: Antibacterial activity against Streptococcus pneumoniae ATCC 49619 after 24 hrs by broth microdilution method; assay type: functional; conditions: ATCC 49619, 24 h; in short: as §1
[8] = test system: Escherichia coli ATCC 25922; assay: Inhibition of FtsZ in Escherichia coli ATCC 25922 assessed as decrease in cell division by measuring lowest compound concentration at which bacterial filamentation is observed after 5 hrs by phase-contrast light microscopy
In short: (§2)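 Cell division inhibition scored by cell morphology under phase-contrast light microscopy. B. subtilis ATCC9372, E. coli ATCC25922 and S. aureus ATCC25923 were exposed to compound. The lowest concentration giving filamentation (B. subtilis, E. coli) or ballooning (S. aureus) was recorded as the cell division inhibitory concentration.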

[9] = test system: Escherichia coli; assay: Antibacterial activity against Escherichia coli ATCC 25922 after 24 hrs by broth microdilution method; assay type: functional; conditions: ATCC 25922, 24 h; in short: as §1
[10] = test system: Staphylococcus aureus; assay: Antibacterial activity against penicillin-resistant Staphylococcus aureus clinical isolate after 24 hrs by broth microdilution method; assay type: functional
[11] = test system: Bacillus subtilis; assay: Antibacterial activity against Bacillus subtilis ATCC 9372 after 24 hrs by broth microdilution method; assay type: functional; conditions: ATCC 9372, 24 h; in short: as §1
[12] = biological target: T1, Cell division protein FtsZ (Staphylococcus aureus); assay: Inhibition of FtsZ in Staphylococcus aureus ATCC 25923 assessed as decrease in cell division by measuring lowest compound concentration at which bacterial ballooning is observed after 5 hrs by phase-contrast light microscopy; in short: as §2
[13] = test system: Bacillus subtilis; assay: Inhibition of FtsZ in Bacillus subtilis ATCC 9372 assessed as decrease in cell division by measuring lowest compound concentration at which bacterial filamentation is observed after 5 hrs by phase-contrast light microscopy; in short: as §2

SMILES | MIC [1] | inhibition [2] | MIC [3] | inhibition [4] | MIC [5] | MIC [6] | MIC [7] | INH [8] | MIC [9] | MIC [10] | MIC [11] | INH [12] | INH [13]
NC(=O)c1c(F)ccc(OCCn2cnc3ccccc32)c1F | 1020 µg/mL (≈ 3230 µM) | inactive | 512 µg/mL (≈ 1610 µM) | inactive | 1020 µg/mL (≈ 3230 µM) | 1020 µg/mL (≈ 3230 µM) | 512 µg/mL (≈ 1610 µM) | 256 µg/mL | 512 µg/mL (≈ 1610 µM) | 1020 µg/mL (≈ 3230 µM) | 1020 µg/mL (≈ 3230 µM) | – | –
NC(=O)c1c(F)ccc(OCc2nc3ccccc3[nH]2)c1F | 1020 µg/mL (≈ 3380 µM) | inactive | 512 µg/mL (≈ 1690 µM) | – | 256 µg/mL (≈ 844 µM) | 1020 µg/mL (≈ 3380 µM) | 256 µg/mL (≈ 844 µM) | 128 µg/mL | 256 µg/mL (≈ 844 µM) | 1020 µg/mL (≈ 3380 µM) | 1020 µg/mL (≈ 3380 µM) | 512 µg/mL | –
NC(=O)c1c(F)ccc(OCCCCCn2cnc3ccccc32)c1F | 512 µg/mL (≈ 1420 µM) | inactive | 512 µg/mL (≈ 1420 µM) | inactive | 512 µg/mL (≈ 1420 µM) | 1020 µg/mL (≈ 2850 µM) | 512 µg/mL (≈ 1420 µM) | 512 µg/mL | 1020 µg/mL (≈ 2850 µM) | 512 µg/mL (≈ 1420 µM) | 512 µg/mL (≈ 1420 µM) | – | –
NC(=O)c1c(F)ccc(OCCCCn2cnc3ccccc32)c1F | 1020 µg/mL (≈ 2970 µM) | inactive | 512 µg/mL (≈ 1480 µM) | inactive | 512 µg/mL (≈ 1480 µM) | 1020 µg/mL (≈ 2970 µM) | 512 µg/mL (≈ 1480 µM) | 512 µg/mL | 1020 µg/mL (≈ 2970 µM) | 1020 µg/mL (≈ 2970 µM) | 512 µg/mL (≈ 1480 µM) | – | –
NC(=O)c1c(F)ccc(OCCCCn2cnc3cc([N+](=O)[O-])ccc32)c1F | 1020 µg/mL (≈ 2620 µM) | inactive | 256 µg/mL (≈ 656 µM) | inactive | 512 µg/mL (≈ 1310 µM) | 256 µg/mL (≈ 656 µM) | 128 µg/mL (≈ 328 µM) | 256 µg/mL | 512 µg/mL (≈ 1310 µM) | 512 µg/mL (≈ 1310 µM) | 64 µg/mL (≈ 164 µM) | 512 µg/mL | –
NC(=O)c1c(F)ccc(OCCCCCCn2cnc3cc([N+](=O)[O-])ccc32)c1F | 1020 µg/mL (≈ 2450 µM) | – | 512 µg/mL (≈ 1220 µM) | inactive | 512 µg/mL (≈ 1220 µM) | 512 µg/mL (≈ 1220 µM) | 256 µg/mL (≈ 612 µM) | 256 µg/mL | 512 µg/mL (≈ 1220 µM) | 1020 µg/mL (≈ 2450 µM) | 1020 µg/mL (≈ 2450 µM) | – | 64 µg/mL
